Reference: ChEMBL document CHEMBL3856209, “Novel pyrazolopyridine derivatives as potential angiogenesis inhibitors: Synthesis, biological evaluation and transcriptome-based mechanistic analysis” (Eur J Med Chem, 2016)
pIC50: −log10 of the molar value. The source made the active and inactive calls. The rule behind the calls is not given here.

Assays:
HUVEC [1] = assay: Antimigratory activity in HUVEC at 0.2 to 2 uM after 6 hrs in presence of 5% fetal bovine serum by transwell assay; type: functional, cell-based; conditions: Homo sapiens
Outline: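 Serum-starved confluent HUVEC pre-treated overnight with compound or vehicle in 5% FBS medium. Then placed in the upper chamber of 8 µm-pore Transwells (6×10^4 cells/well) and allowed to migrate 6 h toward 5% FBS or starvation medium. Migrated cells fixed, H&E stained, and counted in five fields/well; expressed as % of control; replicates from two independent experiments.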

EA.hy 926 = assay: Antiproliferative activity against human EAhy926 cells assessed as decrease in cell viability at 0.2 to 2 uM after 24 to 48 hrs in presence of 2.5% fetal bovine serum by MTT assay; type: functional, cell-based
Outline: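 EA.hy926 seeded at 4×10^3/well, adhered 24 h, and starved 4 h in 0.25% BSA medium. Then treated with compound or 0.1% v/v DMSO in medium with 2.5% FBS for 48 h. MTT 0.5 mg/mL for 4 h, A595 with 630 nm correction, cell number from a standard curve. Expressed as % of DMSO control; replicates from two independent experiments.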

[2] = Antiproliferative activity against human EAhy926 cells assessed as decrease in cell viability after 24 to 48 hrs in presence of 2.5% fetal bovine serum by MTT assay; type: functional, cell-based; conditions: EA.hy 926
Outline: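 EA.hy926 in DMEM with 2.5% FBS exposed 48 h to serial 1:2 compound dilutions spanning 0.125–50 μM. Viable cells measured by MTT (0.5 mg/mL, 4 h, A595/630 nm). IC50 (mean ± SEM) fitted by non-linear regression from eight or more points.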

HUVEC [3] = assay: Inhibition of VEGF-165-induced HUVEC chemotactic migration at 0.2 to 2 uM after 6 hrs by transwell assay; type: functional, cell-based; conditions: Homo sapiens
Outline: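 Serum-starved HUVEC were pre-treated overnight with compound or vehicle in 5% FBS medium. Cells were then seeded at 6×10^4 per upper Transwell chamber (8 µm pores) and migrated for 6 h toward VEGF-165 (50 ng/mL) or starvation medium. Migrated cells were ethanol-fixed, stained with H&E and counted in five fields per well. Results are % of control from at least two independent experiments.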

HUVEC [4] = assay: Inhibition of total protein tyrosine kinase activity in serum-starved HUVEC at 1 to 4 uM after 2 hrs; type: cell-based; conditions: Homo sapiens
[5] = target: Vascular endothelial growth factor receptor 2 (Homo sapiens) (UniProt P35968); assay: Inhibition of VEGF-165-induced VEGFR2 autophosphorylation at Tyr1175 in serum-starved HUVEC at 2 uM preincubated for 2 hrs followed by VEGF-165 induction measured after 5 mins by Western blot analysis; type: cell-based
Chain of Vascular endothelial growth factor receptor 2 (Homo sapiens) (P35968 whole entry): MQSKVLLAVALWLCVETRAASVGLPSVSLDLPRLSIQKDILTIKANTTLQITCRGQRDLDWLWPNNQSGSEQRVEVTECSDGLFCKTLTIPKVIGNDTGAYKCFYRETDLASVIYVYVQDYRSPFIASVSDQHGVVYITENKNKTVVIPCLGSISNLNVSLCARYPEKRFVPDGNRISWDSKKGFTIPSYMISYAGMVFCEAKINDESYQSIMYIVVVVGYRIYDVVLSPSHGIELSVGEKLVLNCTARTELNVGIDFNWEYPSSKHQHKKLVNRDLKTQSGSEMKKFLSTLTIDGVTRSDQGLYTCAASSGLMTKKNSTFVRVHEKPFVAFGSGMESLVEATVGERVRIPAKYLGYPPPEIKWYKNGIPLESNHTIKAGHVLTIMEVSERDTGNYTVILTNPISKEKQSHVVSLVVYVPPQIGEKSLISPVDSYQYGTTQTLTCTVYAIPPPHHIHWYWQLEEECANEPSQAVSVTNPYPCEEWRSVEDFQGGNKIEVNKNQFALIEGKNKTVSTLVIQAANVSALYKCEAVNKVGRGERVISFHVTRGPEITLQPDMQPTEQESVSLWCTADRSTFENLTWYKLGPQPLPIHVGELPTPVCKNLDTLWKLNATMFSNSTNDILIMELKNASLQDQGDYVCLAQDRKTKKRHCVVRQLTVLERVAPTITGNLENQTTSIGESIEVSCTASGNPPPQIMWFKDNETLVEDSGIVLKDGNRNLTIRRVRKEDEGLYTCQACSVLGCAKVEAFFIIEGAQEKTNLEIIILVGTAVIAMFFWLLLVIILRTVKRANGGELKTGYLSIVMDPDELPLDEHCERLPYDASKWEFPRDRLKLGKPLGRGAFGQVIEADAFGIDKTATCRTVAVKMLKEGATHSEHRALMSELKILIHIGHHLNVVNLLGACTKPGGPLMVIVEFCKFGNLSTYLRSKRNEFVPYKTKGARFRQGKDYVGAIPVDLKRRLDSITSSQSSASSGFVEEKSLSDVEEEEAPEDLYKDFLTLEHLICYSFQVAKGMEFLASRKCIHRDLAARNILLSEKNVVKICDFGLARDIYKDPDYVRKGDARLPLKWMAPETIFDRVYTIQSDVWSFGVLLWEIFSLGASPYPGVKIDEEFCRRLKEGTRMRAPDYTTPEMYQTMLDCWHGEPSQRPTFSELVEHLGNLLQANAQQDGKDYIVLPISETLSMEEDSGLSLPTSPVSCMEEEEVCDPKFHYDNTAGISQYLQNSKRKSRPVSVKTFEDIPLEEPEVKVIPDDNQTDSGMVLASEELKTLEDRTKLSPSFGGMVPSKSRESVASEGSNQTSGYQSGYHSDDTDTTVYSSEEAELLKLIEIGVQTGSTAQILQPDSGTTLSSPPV
Outline: (§1)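 Serum-starved HUVEC were given 2 µM compound or vehicle for 2 h, then VEGF-165 (50 ng/mL) or PBS for 5 min. Lysates with equal protein were run on SDS-PAGE and immunoblotted for phospho-VEGFR2 (Tyr951, 996, 1056, 1175), p-AKT Ser473, p-ERK1/2 and the total proteins. Detection was by ECL with densitometry. Phospho signals were normalized to total protein, n = 3.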

[6] = Effect on total VEGFR2 levels in VEGF-165-induced serum-starved HUVEC at 2 uM preincubated for 2 hrs followed by VEGF-165 induction measured after 5 mins by Western blot analysis; type: cell-based; conditions: human; outline: as §1
[7] = target: Vascular endothelial growth factor receptor 2 (Homo sapiens) (UniProt P35968); assay: Inhibition of VEGF-165-induced VEGFR2 autophosphorylation in serum-starved HUVEC assessed as decrease in AKT phosphorylation at 2 uM preincubated for 2 hrs followed by VEGF-165 induction measured after 5 mins by Western blot analysis; type: cell-based; outline: as §1
[8] = target: Vascular endothelial growth factor receptor 2 (Homo sapiens) (UniProt P35968); assay: Inhibition of VEGF-165-induced VEGFR2 autophosphorylation in serum-starved HUVEC assessed as decrease in ERK1/2 phosphorylation at 2 uM preincubated for 2 hrs followed by VEGF-165 induction measured after 5 mins by Western blot analysis; type: cell-based; outline: as §1
Lewis lung carcinoma [9] = assay: Antitumor activity against mouse LLC cells allografted in C57BL/6 mouse assessed as tumor growth inhibition at 0.2 mg/kg, ip administered thrice a week for 2 weeks starting 24 hrs before tumor implantation measured every other day of compound dosing by electronic caliper-based method; type: functional, organism-based
Outline: (§2)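 Male 6–8 week C57BL/6 mice (groups of 5–6) inoculated sc in the right flank with 5×10^5 LLC cells. Compound (0.2 mg/kg) or DMSO vehicle given ip thrice weekly for 2 weeks, starting 24 h before implantation. Tumors measured by caliper every other day. At end-point, anti-CD31 IHC (1:100) of tumor sections, with immunoreactive cells counted in six high-power fields.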

Mus musculus [10] = assay: Toxicity in C57BL/6 mouse allografted with mouse LLC cells at 0.05 to 0.2 mg/kg, ip administered thrice a week for 2 weeks starting 24 hrs before tumor implantation by clinical test; type: organism-based; conditions: in vivo
Outline: (§3)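 Male C57BL/6 mice, 6–8 weeks old, in groups of 5–6, received 5×10^5 LLC cells sc in the right flank. Compound (0.05–0.2 mg/kg) or DMSO vehicle was given ip thrice weekly for 2 weeks, starting 24 h before implantation. Mice were weighed and examined clinically every other day. At end-point, kidney, lung, spleen, liver and heart sections were H&E-stained and examined microscopically.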

Mus musculus [11] = assay: Toxicity in C57BL/6 mouse allografted with mouse LLC cells assessed as effect on vital organs at 0.05 to 0.2 mg/kg, ip administered thrice a week for 2 weeks starting 24 hrs before tumor implantation by haematoxylin-eosin staining-based microscopic analysis; type: organism-based; conditions: in vivo; outline: as §3
Lewis lung carcinoma [12] = assay: Antiangiogenic activity in mouse LLC cells allografted in C57BL/6 mouse assessed as decrease of microvessel density in tumor at 0.2 mg/kg, ip administered thrice a week for 2 weeks starting 24 hrs before tumor implantation measured post last dose by IHC analysis; type: functional, organism-based; outline: as §2
HUVEC [13] = assay: Effect on KIF20A gene expression in serum-starved HUVEC after 6 hrs by microarray analysis relative to control; type: functional, Homo sapiens
Outline: (§4)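 Confluent, serum-starved HUVEC (pooled from 3–5 donors, passage ≤4) treated with 2 μM compound or vehicle with 2.5% FBS for 6 h or 24 h. Total RNA hybridized to Illumina Human-HT12 arrays. Data were background-corrected, vst-transformed and rsn-normalized. Hits called by moderated paired t-test versus DMSO-treated cells, p < 0.05 and log2 fold change >|0.5|.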

HUVEC [14] = assay: Effect on RNA28S5 gene expression in serum-starved HUVEC after 6 hrs by microarray analysis relative to control; type: functional, Homo sapiens
Outline: (§5)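 Serum-starved confluent HUVEC (pooled from 3–5 donors, passage ≤4) were treated with 2 μM compound or vehicle in 2.5% FBS for 6 h or 24 h, and total RNA was isolated. Hybridization was on Illumina Human-HT12. Data were processed with bgAdjust, vst and rsn normalization. Changes versus DMSO were called by moderated paired t-test at p < 0.05 and |log2 fold change| > 0.5.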

HUVEC [15] = assay: Effect on RNU1-3 gene expression in serum-starved HUVEC after 6 hrs by microarray analysis relative to control; type: functional, Homo sapiens; outline: as §5
HUVEC [16] = assay: Effect on GNG12 gene expression in serum-starved HUVEC after 24 hrs by microarray analysis relative to control; type: functional, Homo sapiens; outline: as §4
HUVEC [17] = assay: Effect on KIF20A gene expression in serum-starved HUVEC after 24 hrs by microarray analysis relative to control; type: functional, Homo sapiens; outline: as §4
HUVEC [18] = assay: Effect on RNU1-3 gene expression in serum-starved HUVEC after 24 hrs by microarray analysis relative to control; type: functional, Homo sapiens; outline: as §5

| inhibition (HUVEC [4]) | inhibition [5] | inhibition [7] | inhibition [8] | Compound | Activity (HUVEC [1]) | Activity (EA.hy 926) | pIC50 [2] | inhibition (HUVEC [3]) | Activity [6] | TGI (Lewis lung carcinoma [9]) | Activity (Mus musculus [10]) | Activity (Mus musculus [11]) | Activity (Lewis lung carcinoma [12]) | log2FC (HUVEC [13]) | log2FC (HUVEC [14]) | log2FC (HUVEC [15]) | log2FC (HUVEC [16]) | log2FC (HUVEC [17]) | log2FC (HUVEC [18]) |
| --- | --- | --- | --- | --- | --- | --- | --- | --- | --- | --- | --- | --- | --- | --- | --- | --- | --- | --- | --- |
| Active | Active | Active | Active | COc1ccc(Cn2nc(-c3ccccc3)c3cc(Cl)nc(N4CCNCC4)c32)cc1 | Active | Active | 5.37 | Active | Non-Toxic | Active | Non-Toxic | Non-Toxic | Active | -0.1005 | -0.7662 | -0.5393 | 0.2465 | -0.5549 | -0.1906 |
| Active | Active | Active | Active | COc1ccc(Cn2nc(-c3ccccc3)c3cc(Nc4ccc(N5CCN(C)CC5)cc4)nc(N4CCNCC4)c32)cc1 | Active | Active | 4.92 | Active | Non-Toxic | Active | Non-Toxic | Non-Toxic | Active | -0.0473 | -0.6261 | -0.5169 | 0.1458 | -0.5596 | 0.1133 |
| Active | Active | Active | Active | COc1ccc(Cn2nc(-c3ccccc3)c3cc(Nc4ccc(N5CCN(C)CC5)cc4)nc(N4CCN(C)CC4)c32)cc1 | Active | Active | 5.14 | Active | Non-Toxic | Active | Non-Toxic | Non-Toxic | Active | -0.1216 | -1.164 | -0.5806 | 0.1566 | -0.9386 | 0.1009 |
